Experimental data reported in ChEMBL document CHEMBL3244255, “Methotrexate analogues. 10. Direct coupling of methotrexate and diethyl L-glutamate in the presence of peptide bond-forming reagents” (J Med Chem, 1978).
≈ marks a conversion by molar mass, not a printed value.

Columns and labels:
L1210 [1] = experiment: Antitumor activity against mouse L1210 cells xenografted in mouse assessed as increase in median host lifespan at 160 mg/kg, ip administered q3d on days 1, 4 and 7; assay type: functional; settings: route intraperitoneal
Summary of the method: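 Mice implanted ip with 10^5 L1210 leukemia cells. Drug was dissolved in 0.005 M sodium phosphate buffer, pH 7.4, freshly prepared before use, and injected ip on days 1, 4 and 7 after implantation. The dose range tested was 20–160 mg/kg. Five mice per group, 15 controls. Read-out is the percent increase in median life span versus untreated mice.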

[2] = Retardation factor of the compound using CHCl3-MeOH at ratio of 1:1 as solvent system by thin layer chromatography; assay type: physicochemical
[3] = Retardation factor of the compound using C6H6-MeOH-AcOH at ratio of 9:3:1 as solvent system by thin layer chromatography; assay type: physicochemical
CCRF-CEM = experiment: Growth inhibition of human CCRF-CEM cells; assay type: functional; settings: read-out: ID50 (the source's name)
Summary of the method: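 Human lymphoblastic leukaemia CCRF-CEM cells were grown in culture with the compound, and the concentration giving 50% growth inhibition (ID50) was reported in µg/mL.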

Mus musculus = experiment: Toxicity in mouse xenografted with mouse L1210 cells assessed as body weight loss at 80 to 160 mg/kg, ip administered q3d on days 1,4 and 7; assay type: organism-based; design: dose 80-160 mg/kg, route intraperitoneal; settings: in vivo
Summary of the method: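 Mice were implanted ip with 10^5 L1210 cells and dosed ip on days 1, 4 and 7 after implantation. Soluble compounds were dissolved in freshly prepared 0.005 M sodium phosphate, pH 7.4; an insoluble one was suspended in 10% Tween 80. Groups had five mice, with 15 untreated controls, and body weight loss was scored as toxicity.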

[4] = Retardation factor of the compound using C6H6-MeOH-AcOH at ratio of 9:6:1 as solvent system by thin layer chromatography; assay type: physicochemical
[5] = Retardation factor of the compound using C6H6-MeOH-AcOH at ratio of 45:30:1 as solvent system by thin layer chromatography; assay type: physicochemical
[6] = Retardation factor of the compound using CHCl3-MeOH at ratio of 6:1 as solvent system by thin layer chromatography; assay type: physicochemical
[7] = Retardation factor of the compound using CHCl3-MeOH at ratio of 3:1 as solvent system by thin layer chromatography; assay type: physicochemical
L1210 [8] = experiment: Anticancer activity against mouse L1210 cells xenografted in mouse assessed as increase in median host survival at 120 mg/kg, ip administered q3d on days 1, 4, 7; assay type: functional; settings: route intraperitoneal
L1210 [9] = experiment: Antitumor activity against mouse L1210 cells xenografted in mouse assessed as increase in median host lifespan at 15 mg/kg, ip administered q3d on days 1, 4 and 7; assay type: functional; settings: route intraperitoneal
Summary of the method: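 L1210 murine leukemia, 10^5 cells implanted ip; drug given ip on days 1, 4 and 7 after implantation, as disodium salt in aqueous solution. Five mice per treated group, 15 untreated controls. Read-out is the percent increase in median survival time over untreated mice.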

| SMILES | Rf [2] | IC50 (CCRF-CEM) | Rf [6] | Rf [7] | Activity (L1210 [1]) | Rf [3] | Activity (Mus musculus) | Rf [4] | Rf [5] | survival at 120 mg/kg (L1210 [8]) | Activity (L1210 [9]) |
| --- | --- | --- | --- | --- | --- | --- | --- | --- | --- | --- | --- |
| CCOC(=O)CC[C@H](NC(=O)CC[C@H](NC(=O)c1ccc(N(C)Cc2cnc3nc(N)nc(N)c3n2)cc1)C(=O)O)C(=O)OCC [listing 1 of 2 here] | 0.23 | 0.88 µg/mL (≈ 1.38 µM) | 0.01 | 0.02 | 40% | 0.2 | Toxic | 0.35 | 0.44 |  |  |
| CCOC(=O)CC[C@H](NC(=O)[C@H](CCC(=O)O)NC(=O)c1ccc(N(C)Cc2cnc3nc(N)nc(N)c3n2)cc1)C(=O)OCC | 0.28 | > 10 µg/mL | 0.04 | 0.1 | 10% | 0.31 | Toxic | 0.46 | 0.58 |  |  |
| CCOC(=O)CC[C@H](NC(=O)CC[C@H](NC(=O)c1ccc(N(C)Cc2cnc3nc(N)nc(N)c3n2)cc1)C(=O)O)C(=O)OCC [listing 2 of 2 here] |  |  |  |  |  |  |  |  |  | 77% |  |
| CN(Cc1cnc2nc(N)nc(N)c2n1)c1ccc(C(=O)N[C@@H](CCC(=O)[O-])C(=O)[O-])cc1.[Na+].[Na+] [METHOTREXATE SODIUM] |  |  |  |  |  |  |  |  |  |  | 60% |
| CN(Cc1cnc2nc(N)nc(N)c2n1)c1ccc(C(=O)N[C@@H](CCC(=O)O)C(=O)O)cc1 [METHOTREXATE] |  | 0.003 µg/mL (≈ 0.0066 µM) |  |  |  |  |  |  |  |  |  |

Second part, led by results:

| Rf [2] | IC50 (CCRF-CEM) | Rf [6] | Rf [7] | SMILES | Activity (L1210 [1]) | Rf [3] | Activity (Mus musculus) | Rf [4] | Rf [5] | survival at 120 mg/kg (L1210 [8]) | Activity (L1210 [9]) |
| --- | --- | --- | --- | --- | --- | --- | --- | --- | --- | --- | --- |
| 0.82 | 3.8 µg/mL (≈ 4.61 µM) | 0.46 | 0.78 | CCOC(=O)CC[C@H](NC(=O)CC[C@H](NC(=O)c1ccc(N(C)Cc2cnc3nc(N)nc(N)c3n2)cc1)C(=O)N[C@@H](CCC(=O)OCC)C(=O)OCC)C(=O)OCC |  |  |  |  |  |  |  |
| 0.82 | 9 µg/mL (≈ 10.9 µM) | 0.43 | 0.77 | CCOC(=O)CC[C@H](NC(=O)CC[C@@H](NC(=O)c1ccc(N(C)Cc2cnc3nc(N)nc(N)c3n2)cc1)C(=O)N[C@@H](CCC(=O)OCC)C(=O)OCC)C(=O)OCC |  |  |  |  |  |  |  |
| 0.79 | 1.8 µg/mL (≈ 2.7 µM) | 0.44 | 0.76 | CCOC(=O)CC[C@H](NC(=O)CC[C@H](NC(=O)c1ccc(N(C)Cc2cnc3nc(N)nc(N)c3n2)cc1)C(=O)OCC)C(=O)OCC |  |  |  |  |  |  |  |
| 0.79 | 0.85 µg/mL (≈ 1.27 µM) | 0.4 | 0.73 | CCOC(=O)CC[C@H](NC(=O)c1ccc(N(C)Cc2cnc3nc(N)nc(N)c3n2)cc1)C(=O)N[C@@H](CCC(=O)OCC)C(=O)OCC |  |  |  |  |  |  |  |
| 0.82 |  | 0.4 | 0.77 | CCOC(=O)CCC(NC(=O)CCC(NC(=O)c1ccc(N(C)Cc2cnc3nc(N)nc(N)c3n2)cc1)C(=O)NC(CCC(=O)OCC)C(=O)OCC)C(=O)OCC (mixture of isomers) |  | 0.47 |  | 0.68 | 0.82 |  |  |
